Hits are enriched below; roughly 2.9% of the tested compounds scored in any of these assays.
SENP8 block-1 = human SENP8 protease inhibitors, primary screen, biochemical, fluorescence, Nedd8 protein substrate, uHTS; Sentrin-specific protease 8 (Homo sapiens), Q96LD8; recombinant SENP8; inhibition, % at 20 µM; 0.64% of 360,000 active; AID 602440, 2012; in the data active = inhibition mostly above about 40%, no sharp cut-off; inactive = mostly below about 27%
Target sequence (Q96LD8 whole entry, looked up): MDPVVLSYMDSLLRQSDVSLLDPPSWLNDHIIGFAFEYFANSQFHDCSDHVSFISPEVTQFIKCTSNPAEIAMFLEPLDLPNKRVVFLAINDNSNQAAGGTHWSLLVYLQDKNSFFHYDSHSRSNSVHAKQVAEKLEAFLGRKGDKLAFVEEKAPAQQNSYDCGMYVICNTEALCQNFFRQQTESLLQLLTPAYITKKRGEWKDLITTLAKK
SENP1 inh = human SENP1 catalytic domain inhibitors, primary screen, biochemical, FRET, uHTS | Sentrin-specific protease 1 (Homo sapiens), Q9P0U3 | recombinant SENP1 catalytic domain, CyPet-SUMO1-YPet FRET cleavage | inhibition, % at 10 µM | 0.21% of 360,000 active;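 active = inhibition at least 30% at 10 µM, raw YFP signal under a set limit, fluorescence ratio 0.5 to 1.5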;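 also: 0% = enzyme with DMSO and 100% = no enzyme wells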
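system = hSENP1 catalytic domain, recombinant | reagent = SFCypet-SUMO1-SFYpet substrate at 25 nM | doses = one dose per compound, 10 µM, 0.5% DMSO | incubation = enzyme reaction for 50 min at room temperature, dark | measured by = FRET, CFP and YFP emission | controls = no-enzyme low, enzyme-DMSO high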
SENP8 block-2 = SENP8 protease inhibitors, primary screen, biochemical, luminescence; inhibition, % at 10 µM; purified SENP8, Z-RLRGG-aminoluciferin cleavage; 1.2% of 330,000 active; AID 2540, 2010; Sentrin-specific protease 8 (Homo sapiens), Q96LD8; in the data active = inhibition above about 50%
SENP6 inh = SENP6 protease inhibitors, primary screen, biochemical, luminescence, uHTS. Sentrin-specific protease 6 (Homo sapiens), Q9GZR1. Recombinant SENP6 catalytic domain, aminoluciferin luminescence. inhibition, % at 10 µM. 1.8% of 330,000 active;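 active = inhibition above about 50% at the single tested dose, limit read from the data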;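 also: plate controls were DMSO wells with enzyme for no effect and DMSO wells lacking enzyme for full effect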
Target sequence (Q9GZR1 628-1112 limits assumed): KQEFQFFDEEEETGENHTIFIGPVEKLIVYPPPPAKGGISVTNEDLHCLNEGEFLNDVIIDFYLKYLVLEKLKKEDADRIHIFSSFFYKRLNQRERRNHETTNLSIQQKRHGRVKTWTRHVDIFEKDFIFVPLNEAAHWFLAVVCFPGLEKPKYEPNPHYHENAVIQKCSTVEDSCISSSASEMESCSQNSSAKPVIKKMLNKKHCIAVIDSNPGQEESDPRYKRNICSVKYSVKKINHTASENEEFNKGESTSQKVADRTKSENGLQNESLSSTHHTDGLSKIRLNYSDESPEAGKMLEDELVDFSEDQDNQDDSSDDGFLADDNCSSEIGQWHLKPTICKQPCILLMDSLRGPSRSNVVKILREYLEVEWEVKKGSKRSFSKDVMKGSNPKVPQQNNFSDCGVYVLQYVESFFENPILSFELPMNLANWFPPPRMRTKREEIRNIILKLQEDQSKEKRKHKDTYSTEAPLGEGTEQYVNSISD
SENP7 block = SENP7 protease inhibitors, primary screen, biochemical, luminescence, uHTS; recombinant SENP7, Z-RLRGG-aminoluciferin luminescence, 40 min; 1.5% of 330,000 active; inhibition, % at 5 µM; Sentrin-specific protease 7 (Homo sapiens), Q9BQF6;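 active = inhibition above about 50% at the single test dose, limit read from the data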;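 also: plate controls were DMSO with enzyme for no effect and no enzyme buffer wells for full effect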
HSP90 inh = HSP90 inhibitors, primary screen, cell lysate, luminescence | Heat shock protein HSP 90 (rabbit reticulocyte lysate; luciferase refolding) | Rabbit reticulocyte lysate, luciferase refolding luminescence, 3 h | inhibition, % at 5.6 µM | 0.91% of 290,000 active | AID 1789, 2009;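 active = inhibition above the screen-wide mean plus 3 SD, computed separately per campaign, cut at about 16% in these data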;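 also: 0% = DMSO wells and 100% = 60 µM geldanamycin wells; inhibitors lower the luminescence because luciferase stays unfolded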
SENP8 confirm = SENP8 protease inhibitors, retest, confirmation, biochemical, luminescence, single concentration | inhibition, % at 12.5 µM | shares compounds with SENP7 block | Recombinant SENP8, Z-RLRGG-aminoluciferin luminescence, 60 min | 40% of 6,200 active;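 active = mean inhibition across replicates above about 50%, limit read from the data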
SENP6 conf = SENP6 protease inhibitors, confirmation, biochemical, luminescence, single concentration; shares compounds with SENP7 block; recombinant SENP6, Z-RLRGG-aminoluciferin luminescence; inhibition, % at 12.5 µM; 58% of 6,200 active
SENP7 conf = SENP7 protease inhibitors, retest, confirmation, biochemical, luminescence, single concentration; shares compounds with SENP7 block; AID 488917, 2010; recombinant SENP7, Z-RLRGG-aminoluciferin luminescence, 40 min; inhibition, % at 12.5 µM; 69% of 6,200 active
Casp3 SENP sel = caspase-3 protease inhibitors, confirmation, selectivity assay for SENP inhibitor project, biochemical, single concentration. shares compounds with SENP7 block. purified caspase-3, Z-DEVD-aminoluciferin luminescence, 60 min. inhibition, % at 12.5 µM. 60% of 6,200 active. AID 488918, 2010;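 active = mean inhibition above about 50%, limit read from the data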;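 also: plate controls were enzyme with DMSO for no effect and wells without caspase-3 for full effect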
Luc interf = luminescence interference (SENP counter-screen); inhibition, % at 12.5 µM; AID 488919; Pre-incubated SENP8/Z-RLRGG-aminoluciferin, luciferase luminescence interference; 39% of 6,200 active; shares compounds with SENP7 block;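 active = mean inhibition above about 50% when retested at one dose, limit read from the data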;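 also: plate controls were DMSO wells with completed reaction for no effect and substrate without enzyme for full effect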
The depositor's hits bear a star.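 The calls were made as follows, unless noted: active = mean inhibition above about 50% in the one-dose retest (limit read from the data); inactive = the rest.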

How did CC1CCCN(C(=O)c2ccc(-c3ccccc3Cl)o2)C1 (stereo not given) do in these assays?
SENP8 block-1: 7.8; SENP1 inh: -0.2; SENP8 block-2: 21.4; SENP6 inh: 50.3*; SENP7 block: 16.3; SENP8 confirm: 32.1; SENP6 conf: 28.8; SENP7 conf: 58.6*; Casp3 SENP sel: 26.0; Luc interf: 16.5

Results for O=C(O)C(=Cc1cccc([N+](=O)[O-])c1)c1ccc(Cl)cc1 ?
SENP8 block-1: 4.0; SENP1 inh: 1.1

Results for CCOC(=O)c1nn(-c2ccc(C)cc2)c(=O)c2c(N)scc12 ?
SENP8 block-1: 13.8; SENP1 inh: 0.1; SENP8 block-2: 3.0; SENP6 inh: 21.6; SENP7 block: 8.3; HSP90 inh: 0.7

How did O=C(Nc1ccc2c(c1)CCC2)Nc1ccccc1Cl do in these assays?
SENP8 block-1: 1.1; SENP1 inh: -0.2; SENP8 block-2: 91.2*; SENP6 inh: 94.6*; SENP7 block: 94.4*; HSP90 inh: 0.0; SENP8 confirm: 41.6; SENP6 conf: 92.9*; SENP7 conf: 72.3*; Casp3 SENP sel: 81.4*; Luc interf: 17.0

Results for COc1ccc(C(=O)NCc2ccc(-c3nc4ccccc4s3)cc2)cc1 ?
SENP8 block-1: -20.0; SENP1 inh: -6.8; SENP8 block-2: -1.6; SENP6 inh: -10.8; SENP7 block: -1.5; HSP90 inh: -0.3

What do the screens show for `COc1ccc(NC(=O)/C=C/c2ccc3c(c2)OCO3)cc1`?
SENP8 block-1: 3.9; SENP1 inh: 3.6; SENP8 block-2: 45.1; SENP6 inh: 67.3*; SENP7 block: 79.0*; HSP90 inh: 0.7; SENP8 confirm: 28.6; SENP6 conf: 34.5; SENP7 conf: 76.8*; Casp3 SENP sel: 66.6*; Luc interf: 71.6*

Results for CCN(CC)S(=O)(=O)c1ccc(S(=O)(=O)N2CCC(N3CCCCC3)CC2)cc1 ?
SENP8 block-1: 13.5; SENP1 inh: -0.7; SENP8 block-2: -12.4; SENP6 inh: -30.7; SENP7 block: -8.3; HSP90 inh: -0.7

What do the screens show for `COc1ccc(CN2C(=O)CCC2(C)c2nc3ccccc3[nH]2)cc1` (stereo not given)?
SENP8 block-1: 15.2; SENP1 inh: 0.7

Results for Cc1ccnc(NC(=O)c2ccc(Br)s2)c1 ?
SENP8 block-1: 10.5; SENP1 inh: 0.7; SENP8 block-2: 82.0*; SENP6 inh: 87.6*; SENP7 block: 91.5*; HSP90 inh: 4.6; SENP8 confirm: 86.2*; SENP6 conf: 86.8*; SENP7 conf: 98.3*; Casp3 SENP sel: 90.6*; Luc interf: 87.8*

How did CCn1cnc2sc(-c3ccccc3)cc2c1=O do in these assays?
SENP8 block-1: -29.2; SENP1 inh: 0.0; SENP8 block-2: 21.4; SENP6 inh: 58.2*; SENP7 block: 10.3; HSP90 inh: -1.8; SENP8 confirm: 36.8; SENP6 conf: 30.4; SENP7 conf: 64.7*; Casp3 SENP sel: 49.7; Luc interf: 43.7

Results for NS(=O)(=O)c1ccc(Nc2nc(-c3ccc(O)cc3O)cs2)cc1 ?
SENP8 block-1: 3.9; SENP1 inh: -1.0; SENP8 block-2: 4.0; SENP6 inh: -1.6; SENP7 block: 6.6; HSP90 inh: 6.6

How did O=C(Nc1c(-c2ccc(Cl)cc2)[nH][nH]c1=O)c1ccccn1 do in these assays?
SENP8 block-1: 20.6; SENP1 inh: 1.4

How did COc1cc(C(=O)NCCC(=O)NCc2cccs2)cc(OC)c1OC do in these assays?
SENP8 block-1: 6.5; SENP1 inh: 1.8

How did c1cc2c(cc1C1=NNC(=NC3CC3)SC1)OCCO2 do in these assays?
SENP8 block-1: 6.8; SENP1 inh: 1.8; SENP8 block-2: 96.3*; SENP6 inh: 97.1*; SENP7 block: 96.7*; HSP90 inh: 76.3*; SENP8 confirm: 98.3*; SENP6 conf: 99.0*; SENP7 conf: 102.2*; Casp3 SENP sel: 98.0*; Luc interf: 96.0*

How did COc1cccc(/C=N/NC(=O)CNC(=O)C(c2ccccc2)c2ccccc2)c1O do in these assays?
SENP8 block-1: -266.8; SENP1 inh: -18.7; SENP8 block-2: 42.9; SENP6 inh: 51.6*; SENP7 block: 3.9; HSP90 inh: 1.9; SENP8 confirm: 38.3; SENP6 conf: 43.9; SENP7 conf: 62.6*; Casp3 SENP sel: 58.8*; Luc interf: -3.1

What do the screens show for `Oc1cc2ccccc2cc1-c1n[nH]c(=S)o1`?
SENP8 block-1: -274.6; SENP1 inh: 2.9; SENP8 block-2: 94.4*; SENP6 inh: 91.3*; SENP7 block: 75.0*; HSP90 inh: 4.8; SENP8 confirm: 97.8*; SENP6 conf: 98.5*; SENP7 conf: 101.2*; Casp3 SENP sel: 96.3*; Luc interf: 96.4*

How did COc1ccc(-c2cc(C(=O)Nc3ccc(OC)c(OC)c3)[nH]n2)c(C)c1 do in these assays?
SENP8 block-1: 16.1; SENP1 inh: 0.9

How did O=C(N/N=C/c1ccc(F)cc1)c1ccc(Br)cc1 do in these assays?
SENP8 block-1: 10.5; SENP1 inh: -2.1; SENP8 block-2: -11.7; SENP6 inh: 0.8; SENP7 block: -3.8; HSP90 inh: 2.0
